We go through 2 molecules from ChEMBL document CHEMBL4229446, “Development of Novel Monoamine Oxidase-B (MAO-B) Inhibitors with Reduced Blood-Brain Barrier Permeability for the Potential Management of Noncentral Nervous System (CNS) Diseases” (J Med Chem, 2018).

Data set [1] is described as follows: Tmax in C57BL/6 mouse plasma at 24.5 mg/kg, iv administered as single dose measured 24 hrs by UPLC-MS/MS analysis. The class given is ADME, organism-based. In short, it runs like this:
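Plasma cleaned by protein precipitation with phospholipid removal, then UPLC-MS/MS in MRM mode. Tmax obtained by noncompartmental analysis.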

A short description of data set [2]: AUClast in C57BL/6 mouse plasma at 24.5 mg/kg, iv administered as single dose measured 24 hrs by UPLC-MS/MS analysis. The class given is ADME, organism-based. On the set-up: dose 24.5 mg/kg, time 0 - last, route intravenous. Put shortly:
(§1)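 21 animals dosed at 0 min, 3 sacrificed at each of 0, 5, 15, 30 min, 1, 4 and 24 h. Plasma was extracted by protein precipitation with phospholipid removal. Brain was weighed, bead-homogenised in 50 mM ammonium formate and extracted in acidified organic solvent. Quantified by UPLC-MS/MS (MRM). Brain ng/g taken as ng/mL. Parameters came from noncompartmental analysis. Kp = AUClast brain/plasma.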

The nature of data set [3]: Cmax in C57BL/6 mouse brain at 24.5 mg/kg, iv administered as single dose measured 24 hrs by UPLC-MS/MS analysis. The class given is ADME, organism-based. On the set-up: dose 24.5 mg/kg, route intravenous. Put shortly:
as §1

Data set [4] is described as follows: Cmax in C57BL/6 mouse plasma at 24.5 mg/kg, sc administered as single dose measured 24 hrs by UPLC-MS/MS analysis. The class given is ADME, organism-based. On the set-up: dose 24.5 mg/kg, route subcutaneous. Put shortly:
(§2)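 15 animals dosed, 3 sacrificed at each of 1, 2, 4, 6 and 24 h. Plasma and brain homogenate were extracted and quantified by UPLC-MS/MS. Parameters came from noncompartmental analysis. Values above or below the limit of quantification, or undetected, were omitted. Kp = AUClast brain/plasma.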

Data set [5] can be described thus: AUClast in C57BL/6 mouse plasma at 24.5 mg/kg, sc administered as single dose measured 24 hrs by UPLC-MS/MS analysis. The arrangement: dose 24.5 mg/kg, time 0 - last, route subcutaneous. It counts as ADME, organism-based. Put shortly: as §2
Data set [6] in a line: Ratio of AUClast in brain to plasma in C57BL/6 mouse at 24.5 mg/kg, sc administered as single dose measured 24 hrs by UPLC-MS/MS analysis. The class given is ADME, organism-based. In short, it runs like this: as §2
Data set [7] in a line: Tmax in C57BL/6 mouse plasma at 24.5 mg/kg, po administered as single dose measured 24 hrs by UPLC-MS/MS analysis. It counts as ADME, organism-based. Put shortly: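 Plasma extracted by protein precipitation/phospholipid removal and measured by UPLC-MS/MS (MRM). Parameters by noncompartmental analysis, omitting values outside quantification limits or undetected.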
A short description of data set [8]: Apparent half-life of the terminal disposition phase in C57BL/6 mouse plasma at 24.5 mg/kg, po administered as single dose measured 24 hrs by UPLC-MS/MS analysis. The conditions noted are these: read-out: t1/2 lambda z (converted). The class given is ADME, organism-based. Put shortly: as §2
Data set [9] can be described thus: Cmax in C57BL/6 mouse brain at 24.5 mg/kg, po administered as single dose measured 24 hrs by UPLC-MS/MS analysis. It counts as ADME, organism-based. On the set-up: dose 24.5 mg/kg, route oral. Put shortly:
as §2

A short description of data set [10]: Metabolic stability in mouse liver microsomes assessed as parent compound remaining at 1 uM after 60 mins by UPLC-MS/MS analysis. It counts as ADME, microsome. Particulars: liver microsomes, read-out: Stability. Put shortly: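 Compound at 1 μM with 0.5 mg/mL mouse or human liver microsomes in 100 mM potassium phosphate pH 7.4, 3.3 mM MgCl2, 1 mM NADPH, at 37 °C. Started with NADPH; minus-NADPH control run. Stopped at 0, 5, 15, 30, 45 and 60 min with acetonitrile/formic acid plus internal standard. Parent remaining by UPLC-MS/MS, in triplicate.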
(Liver microsomes are a subcellular fraction often used to study metabolism.)

Data set [11] is described as follows: Cmax in C57BL/6 mouse plasma at 23.4 mg/kg, iv administered as single dose measured 24 hrs by UPLC-MS/MS analysis. The arrangement: dose 23.4 mg/kg, route intravenous. It counts as ADME, organism-based. In short, it runs like this:
(§3)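 21 animals dosed at 0 min, 3 killed per time point (0, 5, 15, 30 min, 1, 4, 24 h). Plasma extracted by protein precipitation/phospholipid removal. Brain homogenized in 50 mM ammonium formate, then extracted in acidified organic solvent. Both quantified by UPLC-MS/MS (MRM), brain ng/g taken as ng/mL. Noncompartmental analysis. Kp = AUClast brain/plasma.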

Data set [12] in a line: AUClast in C57BL/6 mouse plasma at 23.4 mg/kg, iv administered as single dose measured 24 hrs by UPLC-MS/MS analysis. The class given is ADME, organism-based. On the set-up: dose 23.4 mg/kg, time 0 - last, route intravenous. Put shortly: as §3
The nature of data set [13]: Apparent half-life of the terminal disposition phase in C57BL/6 mouse plasma at 23.4 mg/kg, iv administered as single dose measured 24 hrs by UPLC-MS/MS analysis. It counts as ADME, organism-based. The conditions noted are these: read-out: t1/2 lambda z (converted). Put shortly:
as §3

Data set [14] can be described thus: Apparent half-life of the terminal disposition phase in C57BL/6 mouse brain at 23.4 mg/kg, iv administered as single dose measured 24 hrs by UPLC-MS/MS analysis. Particulars: read-out: t1/2 lambda z (converted). It counts as ADME, organism-based. Put shortly: as §3
A short description of data set [15]: Tmax in C57BL/6 mouse brain at 23.4 mg/kg, iv administered as single dose measured 24 hrs by UPLC-MS/MS analysis. The class given is ADME, organism-based. Put shortly:
as §3

Data set [16] can be described thus: Cmax in C57BL/6 mouse brain at 23.4 mg/kg, iv administered as single dose measured 24 hrs by UPLC-MS/MS analysis. The class given is ADME, organism-based. The arrangement: dose 23.4 mg/kg, route intravenous. Put shortly: as §3
A short description of data set [17]: AUClast in C57BL/6 mouse brain at 23.4 mg/kg, iv administered as single dose measured 24 hrs by UPLC-MS/MS analysis. The class given is ADME, organism-based. The arrangement: dose 23.4 mg/kg, route intravenous, time 0 - last. In short, it runs like this:
as §3

Data set [18] can be described thus: Cmax in C57BL/6 mouse plasma at 23.4 mg/kg, sc administered as single dose measured 24 hrs by UPLC-MS/MS analysis. It counts as ADME, organism-based. The arrangement: dose 23.4 mg/kg, route subcutaneous. Put shortly:
(§4)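 15 animals dosed, 3 killed at each of 1, 2, 4, 6 and 24 h. Plasma and brain homogenate (ammonium formate, acidified organic extraction) assayed by UPLC-MS/MS, brain ng/g taken as ng/mL. Noncompartmental parameters exclude values above/below quantification limit or undetected. Kp = AUClast brain/plasma.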

Data set [19] in a line: AUClast in C57BL/6 mouse plasma at 23.4 mg/kg, sc administered as single dose measured 24 hrs by UPLC-MS/MS analysis. It counts as ADME, organism-based. On the set-up: dose 23.4 mg/kg, time 0 - last, route subcutaneous. In short, it runs like this: as §4
A short description of data set [20]: Cmax in C57BL/6 mouse brain at 23.4 mg/kg, sc administered as single dose measured 24 hrs by UPLC-MS/MS analysis. The class given is ADME, organism-based. On the set-up: dose 23.4 mg/kg, route subcutaneous. In short, it runs like this:
as §4

Data set [21] can be described thus: Ratio of AUClast in brain to plasma in C57BL/6 mouse at 23.4 mg/kg, sc administered as single dose measured 24 hrs by UPLC-MS/MS analysis. It counts as ADME, organism-based. Put shortly:
as §4

Data set [22] is described as follows: Tmax in C57BL/6 mouse plasma at 23.4 mg/kg, po administered as single dose measured 24 hrs by UPLC-MS/MS analysis. The class given is ADME, organism-based. Put shortly: as §4
Data set [23] in a line: Cmax in C57BL/6 mouse plasma at 23.4 mg/kg, po administered as single dose measured 24 hrs by UPLC-MS/MS analysis. It counts as ADME, organism-based. On the set-up: dose 23.4 mg/kg, route oral. Put shortly:
as §4

Data set [24] can be described thus: AUClast in C57BL/6 mouse plasma at 23.4 mg/kg, po administered as single dose measured 24 hrs by UPLC-MS/MS analysis. The class given is ADME, organism-based. On the set-up: dose 23.4 mg/kg, time 0 - last, route oral. Put shortly: as §4
Data set [25] in a line: Apparent half-life of the terminal disposition phase in C57BL/6 mouse plasma at 23.4 mg/kg, po administered as single dose measured 24 hrs by UPLC-MS/MS analysis. It counts as ADME, organism-based. The conditions noted are these: read-out: t1/2 lambda z (converted). In short, it runs like this:
as §4

Data set [26] is described as follows: Tmax in C57BL/6 mouse brain at 23.4 mg/kg, po administered as single dose measured 24 hrs by UPLC-MS/MS analysis. It counts as ADME, organism-based. Put shortly: as §4
Data set [27] can be described thus: Ratio of AUClast in brain to plasma in C57BL/6 mouse at 23.4 mg/kg, po administered as single dose measured 24 hrs by UPLC-MS/MS analysis. It counts as ADME, organism-based. In short, it runs like this: as §4

SMILES strings stand for the structures.

As for `C[C@H](Cc1ccc(OCc2ccc(Br)c(Cl)c2)cc1)N(C)CC(=O)O`, the Tmax (as a rule, the time at which the peak concentration occurs) amounted to 5 min in [1] and 1 h in [7]. Besides, the AUC(0-t) (commonly exposure summed from dosing to a finite time, without extrapolation to infinity) at 24 h in data set [2] was determined as 94800 ng·h/mL; in data set [5] it was 66900 ng·h/mL. In addition, the Cmax (usually the highest concentration seen after dosing) in data set [3] came to 653 ng/mL; in data set [4] it was 7110 ng/mL; in [9], 812 ng/mL. In addition, the Kp (in general, tissue or fluid exposure divided by exposure in the circulation) at 24 h in data set [6] turned out to be 0.19. In data set [8], the half-life was 215 min.

For the molecule `CN(CC(=O)O)[C@H](CC#N)Cc1ccc(OCc2ccc(Cl)c(Cl)c2)cc1`, in data set [10], the remaining at 1 h, 1 µM came out at 39%. In addition, the Cmax in [11] stood at 52.1 µg/mL; in [16] it was 305 ng/mL; in [18], 13300 ng/mL; in data set [20], 91.3 ng/mL; in data set [23] it was 16800 ng/mL. Moreover, the AUC(0-t) at 24 h in [12] came out at 39100 ng·h/mL; in data set [17], 183 ng·h/mL; in data set [19] it was 35100 ng·h/mL; in [24], 73000 ng·h/mL. Moreover, the half-life in [13] was 44.4 min; in data set [14], 39 min; in data set [25] it was 176 min. Moreover, the figures for the Tmax in data set [15], in data set [22] and in data set [26] were 5 min, 1 h and 1 h, respectively. The values for the Kp at 24 h in [21] and in [27] were 0.005 and 0.002, respectively.
